In ChEMBL document CHEMBL4425098, “Thiolactomycin-Based Inhibitors of Bacterial β-Ketoacyl-ACP Synthases with in Vivo Activity” (J Med Chem, 2016):
Values after ≈ are worked out from the molar mass of the structure shown. Active and inactive are the calls of the source. The calls are words filed in the database; no cut-off is given here.

Key:
[1] = system: Mycobacterium tuberculosis; assay: Binding affinity to Mycobacterium tuberculosis wild type FabB expressed in Mycobacterium smegmatis MC2 155 by WaterLOGSY-based competition assay
[2] = system: Yersinia pestis; assay: Antibacterial activity against Yersinia pestis A1122 after 18 to 24 hrs by Alamar blue dye-based colorimetric assay; type: functional
[3] = molecular target: T1, 3-oxoacyl-[acyl-carrier-protein] synthase 2 (Staphylococcus aureus, UniProt Q5TKS0); assay: Binding affinity to Staphylococcus aureus wild type FabF expressed in Escherichia coli BL21 (DE3) PlysS cells by intrinsic tryptophan fluorescence quenching-based fluorimetric method
T1 sequence (Q5TKS0 whole entry): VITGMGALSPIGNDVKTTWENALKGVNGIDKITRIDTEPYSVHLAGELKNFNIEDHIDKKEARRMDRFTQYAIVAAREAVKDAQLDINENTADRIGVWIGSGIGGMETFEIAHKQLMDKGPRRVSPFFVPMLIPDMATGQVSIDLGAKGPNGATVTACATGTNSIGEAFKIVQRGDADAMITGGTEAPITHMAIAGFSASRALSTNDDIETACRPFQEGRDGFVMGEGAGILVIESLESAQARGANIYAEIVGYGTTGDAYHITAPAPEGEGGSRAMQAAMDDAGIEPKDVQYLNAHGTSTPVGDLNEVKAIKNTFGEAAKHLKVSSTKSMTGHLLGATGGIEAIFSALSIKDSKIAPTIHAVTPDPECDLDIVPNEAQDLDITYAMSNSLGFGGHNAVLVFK

[4] = system: Klebsiella pneumoniae; assay: Antibacterial activity against Klebsiella pneumoniae KPC2ST258 infected in Swiss Webster mouse assessed as survival time at 100 mg/kg, sc administered 1, 12 and 24 hrs post infection measured every 12 hrs for 7 days; type: functional
Method in brief: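 K. pneumoniae KPC2ST258 was given IP as 5×10⁶ cfu in BHI broth. Drugs in saline/PEG400/ethanol (40/20/40) were injected SC at 100 mg/kg/inj at 1, 12 and 24 h post infection. Mice were checked every 12 h for 7 days, n=8–10 per group. Average survival time was compared with vehicle by one-tailed t test.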

[5] = molecular target: 3-oxoacyl-[acyl-carrier-protein] synthase 2 (Staphylococcus aureus, UniProt Q5TKS0, C165Q); assay: Binding affinity to Staphylococcus aureus FabF C165Q mutant expressed in Escherichia coli BL21 (DE3) PlysS cells by intrinsic tryptophan fluorescence quenching-based fluorimetric method
Method in brief: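 Kd by quenching of intrinsic tryptophan fluorescence (excitation 280 nm, emission 337 nm). Inhibitor stocks in DMSO or buffer were titrated into 1 μM His-tag-purified enzyme in 50 mM Tris-HCl, 150 mM NaCl, 1 mM DTT, pH 8.5. mtFabB was expressed in M. smegmatis MC²155; saFabF was expressed in E. coli BL21(DE3) pLysS.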

[6] = system: Burkholderia pseudomallei; assay: Antibacterial activity against Burkholderia pseudomallei after 18 to 24 hrs by Alamar blue dye-based colorimetric assay; type: functional
[7] = system: Francisella tularensis; assay: Antibacterial activity against Francisella tularensis LVS after 18 to 24 hrs by Alamar blue dye-based colorimetric assay; type: functional
[8] = system: THP-1; assay: Cytotoxicity against human THP1 cells at < 100 ug/ml after 2 days by Alamar blue assay; type: cell-based; settings: thp-1, 48 h
[9] = system: Staphylococcus aureus; assay: Antibacterial activity against methicillin-resistant Staphylococcus aureus BAA 1762 after 18 to 24 hrs by Alamar blue dye-based colorimetric assay; type: functional
[10] = system: Mycobacterium tuberculosis; assay: Antibacterial activity against Mycobacterium tuberculosis H37Rv after 6 days by Alamar blue dye-based colorimetric assay; type: functional; settings: 144 h
Method in brief: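 M. tuberculosis H37Rv grown to early-mid log phase in Middlebrook 7H9 with 10% OADC and 0.05% Tween 80, added to 1:2 serial compound dilutions, and grown for 6 days at 37°C. Alamar blue then added for a further 24 h. MIC taken as the concentration preventing visible growth and Alamar blue reduction in all replicates.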

[11] = system: Staphylococcus aureus; assay: Antibacterial activity against methicillin-resistant Staphylococcus aureus BAA 1762 infected in Swiss Webster mouse assessed as increase in survival rate at 100 mg/kg, sc administered 1 and 25 hrs post infection measured twice a day for 5 days relative to vehicle-treated control; type: functional, organism-based
Method in brief: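 Mice made neutropenic with cyclophosphamide 4 days and 1 day before infection. MRSA BAA 1762 was given IP as 0.5 mL of 5×10⁷ cells/mL in BHI. Analogues in water/ethanol, or vancomycin in water, were dosed SC at 100 mg/kg/inj at 1 and 25 h post infection. Survival was checked every 12 h for 5 days, n=6–7 per group. Average survival time was compared with vehicle by one-tailed t test.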

[12] = system: Staphylococcus aureus; assay: Antibacterial activity against methicillin-sensitive Staphylococcus aureus RN4220 after 18 to 24 hrs by Alamar blue dye-based colorimetric assay; type: functional
Method in brief: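 Two-fold serial dilutions from 512 down to 0.25 μg/mL in CAMHB (microbroth dilution); incubated 37 °C for 18–24 h, then Alamar Blue added for a further 4 h. Absorbance read at 570 and 600 nm; percent growth reduction plotted against concentration, MIC90 from non-linear regression; growth and MICs confirmed by optical density.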

`C=C/C(C)=C/[C@@]1(C)SC(=O)C(C)=C1O` [THIOLACTOMYCIN] was tested, and the Activity [1] was “inactive”, the MIC90 [2] was 8 µg/mL (≈ 38 µM) and the Kd [3] was 107 µM. It also gave an MSD [4] of 3.25 days, a Kd [5] of 88 µM and an MIC [6] of 8 µg/mL (≈ 38 µM). For the same compound, the MIC90 [7] was 2.8 µg/mL (≈ 13.3 µM), the Activity [8] was “Non-Toxic” and the MIC90 [9] was 75 µg/mL (≈ 357 µM). The MIC90 [10] was 3.1 µg/mL (≈ 14.7 µM), the Activity [11] was “Active” and the MIC90 [12] was 75 µg/mL (≈ 357 µM).
